pIC50: −log10 of the molar value.
Assays:
Type in all cases: functional, cell-based
HepG2 = assay: Cytotoxicity against human HepG2 cells measured after 48 hrs by MTT assay; conditions: HepG2, 48 h
Procedure, shortened: (§1)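 Seeded at 7x10^3 cells/well and allowed 24 h to attach. Compounds added at final 0 to 200 μM and incubated 48 h. Viability read by MTT. IC50 taken as the concentration giving 50% growth inhibition; mean ± SD, N = 4.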

A-431 = assay: Cytotoxicity against human A431 cells measured after 48 hrs by MTT assay; conditions: A-431, 48 h; procedure, shortened: as §1
[1] = Cytotoxicity against human SA cells measured after 48 hrs by MTT assay; conditions: +SA cell; procedure, shortened: as §1
MCF7 = assay: Cytotoxicity against human MCF7 cells measured after 48 hrs by MTT assay; conditions: MCF7, 48 h; procedure, shortened: as §1
SiHa = assay: Cytotoxicity against human SiHa cells measured after 48 hrs by MTT assay; procedure, shortened: as §1
SW-620 = assay: Cytotoxicity against human SW620 cells measured after 48 hrs by MTT assay; conditions: SW-620, 48 h; procedure, shortened: as §1

| Compound | pIC50 (HepG2) | pIC50 (A-431) | pIC50 [1] | pIC50 (MCF7) | pIC50 (SiHa) | pIC50 (SW-620) |
| --- | --- | --- | --- | --- | --- | --- |
| CCCCCCCCCCCCCCNC(=O)[C@@H](NC(=O)c1cc2ccccc2o1)[C@@H](C)O | 4.63 | 4.70 | 5.02 | 4.63 | 4.85 | 4.57 |
| CCCCCCCCCCCCCCCCCCNC(=O)[C@@H](NC(=O)c1cc2ccccc2[nH]1)[C@@H](C)O | 4.05 | 4.09 | 4.45 | 4.45 | 4.53 | 4.63 |
| CCCCCCCCCCCCCCNC(=O)[C@@H](NC(=O)c1nccc2ccccc12)[C@@H](C)O | 4.54 | 4.64 | 4.61 | 4.64 | 4.67 | 4.52 |
| CCCCCCCCCCCCCCNC(=O)[C@@H](NC(=O)c1cc2ccccc2[nH]1)[C@@H](C)O | 4.98 | 4.91 | 4.92 | 4.82 | 4.85 | 4.82 |
| CCCCCCCCCCCCCCNC(=O)[C@@H](NC(=O)/C=C/c1ccccc1)[C@@H](C)O | – | 4.19 | 4.09 | 4.19 | 4.45 | 3.70 |
| CCCCCCCCCCCCCCCCCCNC(=O)[C@@H](NC(=O)c1ccco1)[C@@H](C)O | 4.37 | 4.70 | 4.28 | 4.67 | 4.87 | < 3.70 |
| C/C=C/C=C/C(=O)N[C@H](C(=O)NCCCCCCCCCCCC)[C@@H](C)O | – | – | – | 4.43 | – | 3.70 |
| CCCCCCCCCCCCCCCCCCNC(=O)[C@@H](NC(=O)c1ccccc1)[C@@H](C)O | – | – | < 3.40 | 4.50 | 4.42 | 3.70 |
| CCCCCCCCCCCCNC(=O)[C@@H](NC(=O)Cc1c[nH]c2ccccc12)[C@@H](C)O | 4.65 | 4.63 | 4.70 | 4.81 | 4.87 | 4.66 |
| CCCCCCCCCCCCCCCCCCNC(=O)[C@@H](NC(=O)/C=C/c1ccccc1)[C@@H](C)O | – | – | 4.33 | 4.41 | 4.44 | 3.70 |
| C/C=C/C=C/C(=O)N[C@H](C(=O)NCCCCCCCCCCCCCCCCCC)[C@@H](C)O | 3.55 | 3.73 | < 3.70 | 4.10 | < 3.70 | 3.70 |
| CCCCCCCCCCCCNC(=O)[C@@H](NC(=O)c1cc2ccccc2n1C)[C@@H](C)O | – | – | 4.50 | 4.50 | – | < 3.70 |
| CCCCCCCCCCCCNC(=O)[C@@H](NS(=O)(=O)c1ccc(C)cc1)[C@@H](C)O | 4.59 | 4.60 | 4.56 | 4.51 | 4.50 | 4.59 |
| CCCCCCCCNC(=O)[C@@H](NC(=O)/C=C/c1ccccc1)[C@@H](C)O | 4.26 | 4.44 | 4.59 | 4.46 | 4.38 | 4.21 |
| CCCCCCCCCCCCCCCCCCNC(=O)[C@@H](NS(=O)(=O)c1cccs1)[C@@H](C)O | – | – | < 3.70 | < 3.70 | – | < 3.70 |
| C/C=C/C=C/C(=O)N[C@H](C(=O)NCCCCCCCCCCCCCC)[C@@H](C)O | – | – | – | 4.56 | – | 3.70 |
| CCCCCCCCCCCCNC(=O)[C@@H](NC(=O)c1cc2ccccc2o1)[C@@H](C)O | 4.64 | 4.70 | 4.98 | 4.68 | 4.89 | 4.67 |
| CCCCCCCCNC(=O)[C@@H](NC(=O)c1ccco1)[C@@H](C)O | – | 4.19 | 4.19 | 4.04 | – | 3.70 |

| Compound | pIC50 (HepG2) | pIC50 (A-431) | pIC50 [1] | pIC50 (MCF7) | pIC50 (SiHa) | pIC50 (SW-620) |
| --- | --- | --- | --- | --- | --- | --- |
| CCCCCCCCCCCCCCCCCCNC(=O)[C@@H](NC(=O)Cc1c[nH]c2ccccc12)[C@@H](C)O | 4.24 | 4.50 | 4.26 | 4.43 | 4.18 | – |
| CCCCCCCCCCCCCCNC(=O)[C@@H](NC(=O)c1ccco1)[C@@H](C)O | – | – | – | – | – | 3.70 |
| CCCCCCCCCCCCCCCCCCNC(=O)[C@@H](NC(=O)c1cccs1)[C@@H](C)O | 4.04 | 4.48 | 4.27 | 4.59 | – | 3.70 |
| CCCCCCCCNC(=O)[C@@H](NC(=O)c1nccc2ccccc12)[C@@H](C)O | 4.05 | 4.57 | 4.64 | 4.20 | 4.18 | 4.17 |
| CCCCCCCCNC(=O)[C@@H](NC(=O)c1ccccc1)[C@@H](C)O | – | 4.21 | 4.46 | – | – | 3.70 |
| CCCCCCCCCCCCCCCCCCNC(=O)[C@@H](NS(=O)(=O)c1ccc2ccccc2c1)[C@@H](C)O | 4.70 | 4.63 | 4.67 | 4.56 | 4.70 | 4.61 |
| CCCCCCCCCCCCNC(=O)[C@@H](NC(=O)c1cccs1)[C@@H](C)O | 4.52 | 4.78 | 4.63 | 4.52 | 4.62 | 4.53 |
| CCCCCCCCCCCCCCNC(=O)[C@@H](NC(=O)c1ccccc1)[C@@H](C)O | 4.27 | – | 4.25 | 4.61 | – | 3.70 |
| CCCCCCCCCCCCCCCCCCNC(=O)[C@@H](N)[C@@H](C)O | 4.35 | 4.67 | < 3.70 | 4.56 | 4.40 | 4.67 |
| CCCCCCCCCCCCCCNC(=O)[C@@H](NS(=O)(=O)c1cccs1)[C@@H](C)O | 4.67 | 4.66 | 4.94 | 4.73 | 4.69 | 4.74 |
| CCCCCCCCCCCCCCCCCCNC(=O)[C@@H](NS(=O)(=O)c1ccc(C)cc1)[C@@H](C)O | 4.12 | 4.47 | 4.32 | 4.22 | 4.53 | 4.49 |
| CCCCCCCCCCCCNC(=O)[C@@H](NS(=O)(=O)c1cccs1)[C@@H](C)O | 4.59 | 4.66 | 4.70 | 4.72 | 4.51 | 4.55 |
| CCCCCCCCCCCCCCCCCCNC(=O)[C@@H](NC(=O)c1cc2ccccc2o1)[C@@H](C)O | – | 4.10 | – | – | – | < 3.70 |
| CCCCCCCCCCCCCCCCCCNC(=O)[C@@H](NC(=O)c1cc2ccccc2n1C)[C@@H](C)O | – | 4.21 | 4.44 | 4.44 | – | 3.91 |
| CCCCCCCCCCCCNC(=O)[C@@H](NC(=O)c1cc2ccccc2[nH]1)[C@@H](C)O | 4.92 | 4.99 | 4.91 | 4.91 | 4.67 | 4.73 |
| CCCCCCCCCCCCNC(=O)[C@@H](NC(=O)/C=C/c1ccccc1)[C@@H](C)O | – | – | – | – | – | 3.70 |
| CCCCCCCCCCCCCCNC(=O)[C@@H](NC(=O)c1cccs1)[C@@H](C)O | 4.05 | 4.58 | 4.67 | 4.44 | 4.20 | 4.11 |

Source: ChEMBL document CHEMBL4316609, “Chemical synthesis and functional characterization of a new class of ceramide analogues as anti-cancer agents” (Bioorg Med Chem, 2019)
